Test results taken from ChEMBL document CHEMBL4184316 (J Med Chem, 2018).
Calls of active or inactive are those of the source. The rule behind the calls is not given here.

How the values were obtained:
[1] = molecular target: T1, Pyruvate kinase PKM (Homo sapiens, UniProt P14618); test: Binding affinity to PKM2 in human HL60 cells at 20 uM after overnight incubation by silver staining-based streptavidin-agarose pull-down assay; format: cell-based
Procedure, shortened: (§1)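 HL60 lysate incubated overnight at 4 °C with biotinylated probe, with or without excess free parent compound for competition. Pull-down on streptavidin-agarose, then SDS-PAGE with silver staining, or Western blot with anti-PKM2. Repeated at least three times.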
Target sequence in this assay (P14618 2-531 limits assumed): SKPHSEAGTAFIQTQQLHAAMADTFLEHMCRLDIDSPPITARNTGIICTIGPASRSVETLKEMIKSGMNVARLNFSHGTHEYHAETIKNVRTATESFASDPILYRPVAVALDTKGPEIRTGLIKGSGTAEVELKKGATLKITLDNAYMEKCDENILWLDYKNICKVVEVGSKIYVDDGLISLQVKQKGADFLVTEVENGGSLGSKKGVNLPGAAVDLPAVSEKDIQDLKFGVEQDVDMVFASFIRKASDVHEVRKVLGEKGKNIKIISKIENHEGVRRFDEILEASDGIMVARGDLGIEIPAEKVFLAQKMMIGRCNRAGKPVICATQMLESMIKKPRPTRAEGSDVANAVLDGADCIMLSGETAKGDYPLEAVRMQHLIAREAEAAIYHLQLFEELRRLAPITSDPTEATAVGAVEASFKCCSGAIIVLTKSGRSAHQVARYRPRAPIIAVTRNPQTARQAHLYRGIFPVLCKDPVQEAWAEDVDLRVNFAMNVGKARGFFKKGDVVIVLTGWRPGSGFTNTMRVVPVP

[2] = system: HL-60; test: Antiproliferative activity against human HL60 cells at 5 to 20 uM after 24 hrs in presence of shControl by MTT assay; format: functional, cell-based
Procedure, shortened: (§2)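 HL60 transduced with lentiviral shPKM2 or shControl (5 μg/mL Polybrene), selected 72 h in 1 μg/mL puromycin. Stable lines treated with compound or DMSO for 24 h, then viability assayed.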

[3] = system: HL-60; test: Effect on PKM2 levels in human HL60 cells at 2.5 to 10 uM after 20 hrs by Western blot method; format: functional, cell-based
[4] = system: HL-60; test: Antiproliferative activity against human HL60 cells at 5 to 20 uM after 24 hrs in presence of shPKM2 by MTT assay; format: functional, cell-based; procedure, shortened: as §2
[5] = Toxicity in zebrafish embryo xenografted with human HL60 cells assessed as mortality at 20 ug/ml relative to control; format: organism-based, Danio rerio; conditions: read-out: Activity
Procedure, shortened: (§3)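 Zebrafish embryos at 2 dpf were injected in the yolk sac with about 300 HL60 cells prelabelled with CM-Dil. Nine injected groups were then exposed to drug at a range of dosages for 3 days, with saline as the negative control. Survival and mortality were scored against the control group, and treated versus control animals were compared by Kaplan–Meier analysis.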

[6] = system: HL-60; test: Antitumor activity against human HL60 cells xenografted in zebrafish embryo assessed as inhibition of cell migration at 10 ug/ml measured after 3 days of incubation by CM-Dil staining-based microscopic method relative to control; format: functional
Procedure, shortened: (§4)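 HL60 cells labelled with CM-Dil; about 300 cells injected into yolk sac of embryos at 2 dpf. Embryos kept in compound (1, 3, 10 μg/mL), cytarabine 200 μg/mL or saline for 3 days. Embryos showing dissemination counted by microscopy, 15 larvae per group. Average ± SD of three independent assays; unpaired Student's t test.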

[7] = system: SH-SY5Y; test: Antiproliferative activity against human SH-SY5Y cells after 48 hrs by MTT assay; format: functional, cell-based
Procedure, shortened: (§5)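 Cells exposed to a range of concentrations for 48 h; proliferation by MTT. Mean ± SEM of six independent experiments. Resistant lines (HL-60/ADR, K562/ADR) held in ADR (printed as 1 μmol/mL) for 10–28 days, then 10 days drug-free before use. SW1990 and SH-SY5Y in DMEM + 10% FBS; leukemia lines in medium with 12% FBS. Vehicle 0.1% DMSO.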

[8] = species: Homo sapiens; test: (§6) Antiproliferative activity against human K562/G cells after 48 hrs by MTT assay; format: functional, cell-based; procedure, shortened: as §5
[9] = as §6; format: functional, cell-based; conditions: K562, 48 h; procedure, shortened: as §5
[10] = system: SW1990; test: Antiproliferative activity against human SW1990 cells after 48 hrs by MTT assay; format: functional, cell-based; procedure, shortened: as §5
[11] = system: HL60/ADR; test: Antiproliferative activity against human HL60/ADR cells after 48 hrs by MTT assay; format: functional, cell-based; procedure, shortened: as §5
[12] = system: HL-60; test: Antiproliferative activity against human HL60 cells after 48 hrs by MTT assay; format: functional, cell-based; procedure, shortened: as §5
[13] = system: HL-60; test: Antitumor activity against human HL60 cells xenografted in zebrafish embryo assessed as inhibition of cell proliferation at 10 ug/ml measured after 3 days of incubation by CM-Dil staining-based microscopic method relative to control; format: functional; procedure, shortened: as §4
[14] = system: K562; test: Antiproliferative activity against human K562 cells after 48 hrs by MTT assay; format: functional, cell-based; procedure, shortened: as §5
[15] = system: HL-60; test: Antitumor activity against human HL60 cells xenografted in zebrafish embryo assessed as decrease in cell dissemination measured after 3 days of incubation by CM-Dil staining-based microscopic method; format: functional; procedure, shortened: as §4
[16] = system: K562/Adr; test: Antiproliferative activity against human K562/ADR cells after 48 hrs by MTT assay; format: functional, cell-based; procedure, shortened: as §5
[17] = Toxicity in zebrafish embryo xenografted with human HL60 cells assessed as survival rate at <= 10 ug/ml treated for 3 days relative to control; format: organism-based, Danio rerio; procedure, shortened: as §3
[18] = molecular target: T1, Pyruvate kinase PKM; test: Binding affinity to recombinant human PKM2 expressed in Escherichia coli BL21 after overnight incubation by Western blot method
Procedure, shortened: (§7)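 Recombinant PKM1 or PKM2 incubated overnight at 4 °C with biotinylated probe. Biotin adduct detected by Western blot with streptavidin-HRP; loading checked by anti-PKM1/PKM2 blot. Repeated at least three times.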
Target sequence in this assay (P14618 2-531 limits assumed): as above

[19] = molecular target: T1, Pyruvate kinase PKM; test: Irreversible binding affinity to recombinant human PKM2 expressed in Escherichia coli BL21
Procedure, shortened: (§8)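 PKM2 (0.25 μM) incubated with biotinylated probe (20 μM, and other concentrations) for varying times. Time-dependent binding curves fitted for observed rate constants (Kobs) at each concentration. Kobs plotted against concentration to derive kact and Ki under an irreversible-binding model.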

[20] = molecular target: T1, Pyruvate kinase PKM; test: Irreversible binding affinity to recombinant human PKM2 expressed in Escherichia coli BL21 at 20 uM incubated for 2 to 150 mins; procedure, shortened: as §8
Target sequence in this assay (P14618 2-531 limits assumed): as above

[21] = molecular target: T1, Pyruvate kinase PKM; test: Binding affinity to PKM2 in human HL60 cells at 20 uM after overnight incubation in presence of 200 to 400 uM MCL by silver staining-based streptavidin-agarose pull-down assay; format: cell-based; procedure, shortened: as §1
Target sequence in this assay (P14618 2-531 limits assumed): as above

[22] = molecular target: T1, Pyruvate kinase PKM; test: Binding affinity to PKM2 in human HL60 cells at 20 uM after overnight incubation by Western blot method; format: cell-based; procedure, shortened: as §1
Target sequence in this assay (P14618 2-531 limits assumed): as above

[23] = molecular target: T1, Pyruvate kinase PKM; test: Binding affinity to recombinant human PKM2 at C424 residue expressed in Escherichia coli BL21 after 60 mins by Western blot method
Target sequence in this assay (P14618 2-531 limits assumed): as above

[24] = system: Pyruvate kinase PKM (Homo sapiens), P14618 [C424S]; test: Binding affinity to recombinant human PKM2 C424S mutant expressed in Escherichia coli BL21 after 60 mins by Western blot method
Chain of Pyruvate kinase PKM (Homo sapiens), P14618 [C424S] (P14618 whole entry C424S): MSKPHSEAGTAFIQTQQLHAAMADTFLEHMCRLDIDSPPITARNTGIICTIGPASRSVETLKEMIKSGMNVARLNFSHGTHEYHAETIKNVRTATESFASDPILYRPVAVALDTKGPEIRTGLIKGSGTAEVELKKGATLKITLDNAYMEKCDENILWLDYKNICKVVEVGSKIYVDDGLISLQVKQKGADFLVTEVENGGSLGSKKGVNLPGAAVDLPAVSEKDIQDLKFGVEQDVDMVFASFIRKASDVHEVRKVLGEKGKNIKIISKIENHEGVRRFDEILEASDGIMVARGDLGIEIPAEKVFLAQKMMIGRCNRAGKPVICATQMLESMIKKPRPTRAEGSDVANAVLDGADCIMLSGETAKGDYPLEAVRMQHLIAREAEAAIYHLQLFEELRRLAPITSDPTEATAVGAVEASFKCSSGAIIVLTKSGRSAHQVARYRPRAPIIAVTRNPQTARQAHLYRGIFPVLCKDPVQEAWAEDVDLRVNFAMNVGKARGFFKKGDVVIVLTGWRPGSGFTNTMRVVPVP

[25] = molecular target: T1, Pyruvate kinase PKM; test: Binding affinity to recombinant human PKM1 expressed in Escherichia coli BL21 after overnight incubation by Western blot method; procedure, shortened: as §7
[26] = molecular target: T1, Pyruvate kinase PKM; test: Irreversible binding affinity to recombinant human PKM2 expressed in Escherichia coli BL21 assessed as ratio of Kact to Ki; procedure, shortened: as §8
[27] = system: HL-60; test: Antitumor activity against human HL60 cells xenografted in zebrafish embryo assessed as inhibition of cell proliferation at 200 ug/ml measured after 3 days of incubation by CM-Dil staining-based microscopic method relative to control; format: functional; procedure, shortened: as §4
[28] = system: HL-60; test: Antitumor activity against human HL60 cells xenografted in zebrafish embryo assessed as inhibition of cell migration at 200 ug/ml measured after 3 days of incubation by CM-Dil staining-based microscopic method relative to control; format: functional; procedure, shortened: as §4

## CC1=C2CC[C@@](C)(OC(=O)CCCc3cn(CCOCCOCCOCCNC(=O)CCCC[C@H]4SC[C@H]5NC(=O)N[C@H]54)nn3)[C@@H]2[C@H]2OC(=O)[C@@H](C)[C@@H]2CC1
[1]
  Activity: inactive

## C=C1C(=O)O[C@H]2[C@H]1CCC(C)=C1CC[C@@](C)(O)[C@@H]12
[2]
  Activity: Active
[3]
  Activity: inactive
[4]
  Activity: inactive

## CC1=C2CC[C@@](C)(O)[C@@H]2[C@H]2OC(=O)[C@@H](CN(C)C)[C@@H]2CC1.O=C(O)/C=C/C(=O)O
[5]
  mortality at 20 ug/ml: 80%
[6]
  inhibition (INH): 58.1%
[7]
  Activity: Dose-dependent effect
  IC50: 3.9 to 16.2 µM
  IC90: 16.4 to 54.1 µM
[8]
  Activity: Dose-dependent effect
[9]
  IC50: 3.9 to 16.2 µM
  IC90: 16.4 to 54.1 µM
[10]
  Activity: Dose-dependent effect
[10]; SW1990, 48 h
  IC50: 3.9 to 16.2 µM
  IC90: 16.4 to 54.1 µM
[11]
  Activity: Dose-dependent effect
  IC50: 3.9 to 16.2 µM
  IC90: 16.4 to 54.1 µM
[12]
  Activity: Dose-dependent effect
[12]; HL-60, 48 h
  IC50: 3.9 to 16.2 µM
  IC90: 16.4 to 54.1 µM
[13]
  inhibition (INH): 56.44%
[14]
  Activity: Dose-dependent effect
[14]; K562, 48 h
  IC50: 3.9 to 16.2 µM
  IC90: 16.4 to 54.1 µM
[15]
  Activity: Dose-dependent effect
[16]
  Activity: Dose-dependent effect
  IC50: 3.9 to 16.2 µM
  IC90: 16.4 to 54.1 µM
[17]
  survival at 72 h: 100%

## C=C1C(=O)O[C@H]2[C@H]1CCC(C)=C1CC[C@@](C)(OC(=O)CCCc3cn(CCOCCOCCOCCNC(=O)CCCC[C@H]4SC[C@H]5NC(=O)N[C@H]54)nn3)[C@@H]12
[18]
  Activity: Active
[19]
  Kact: 0.031 min⁻¹
  Ki: 0.05 µM
[20]
  K: 0.033 min⁻¹
[20]; TDE = time-dependent effect
  Activity: Tde
[21]
  Activity: inactive
[22]
  Activity: Active
[23]
  Activity: Active
[24]
  Activity: inactive
[25]
  Activity: inactive
[1]
  Activity: Active
[26]
  Ratio: 1.03 ×10⁴ /M/s

## Nc1ccn([C@@H]2O[C@H](CO)[C@@H](O)[C@@H]2O)c(=O)n1 [CYTARABINE]
[27]
  inhibition (INH): 43.28%
[28]
  inhibition (INH): 44.04%
